Experimental data reported in article PMC3584523 (International Journal of Oncology, 2011).
Entries after “also recorded” stand apart in the source; their conditions may differ.

Key:
[1] = biological target: T1, human recombinant LPA1 receptor (Homo sapiens, UniProt Q92633); assay: Calcium flux assay, antagonism of LPA-induced calcium flux; format: cell-based; details: for IC50: read-out: IC50, inhibition of LPA-induced calcium flux, human LPA1-expressing Chem-1 cells, 1 μM Oleoyl LPA
[2] = biological target: T1, human recombinant LPA1 receptor; assay: Calcium flux assay, LPA1 agonist activity; format: cell-based; details: human LPA1-expressing Chem-1 cells; for agonist activity at the LPA1 receptor (calcium flux): 0.0045–10 μM
Procedure, shortened: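 Chem-1 stable cell line expressing human recombinant LPA1, loaded with Fluo-4 NW. Test compound, the racemic reference or oleoyl-LPA reference agonist was added as an eight-point 3-fold serial dilution starting at 10 μM (0.0045–10 μM), and calcium flux stimulation was measured. The reference agonist's EC80 was derived from its dose-response.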

LPA3 = biological target: T2, LPA3 (Homo sapiens, UniProt Q9UBY5); assay: Antagonist activity at LPA3; format: cell-based; details: read-out: IC50, antagonist activity at LPA3
T2 sequence (Q9UBY5 1-353): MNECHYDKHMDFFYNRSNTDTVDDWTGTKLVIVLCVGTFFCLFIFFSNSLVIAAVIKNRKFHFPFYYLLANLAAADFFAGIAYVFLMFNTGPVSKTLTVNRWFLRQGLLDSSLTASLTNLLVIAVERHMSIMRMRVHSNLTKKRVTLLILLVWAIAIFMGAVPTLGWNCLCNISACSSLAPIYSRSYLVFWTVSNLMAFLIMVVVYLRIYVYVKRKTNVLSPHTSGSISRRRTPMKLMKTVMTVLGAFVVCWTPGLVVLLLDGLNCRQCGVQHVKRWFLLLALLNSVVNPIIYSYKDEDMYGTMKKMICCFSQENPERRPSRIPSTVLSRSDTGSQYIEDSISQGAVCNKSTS

[3] = tested on: breast cancer cell-mediated bone metastases; details: treatment of bone metastatic animals; cited from earlier work
[4] = tested on: 4T1 mouse mammary cancer cells; assay: LPA-induced cell invasion assay; format: cell-based; details: LPA 5 μM as chemoattractant; Debio 0719 1 and 5 μM; 24 h
Procedure, shortened: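 4T1 cells were grown in DMEM with 10% FBS and penicillin/streptomycin at 37°C, 5% CO2. 2×10^5 cells were placed in the upper compartment of Matrigel-coated 8-μm filter chambers with or without test compound. LPA with 1% FBS was in the lower chamber. After 24 h at 37°C, cells that crossed the filter were fixed, stained and counted in 10 random fields (×40) and reported as cells/mm2.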

[5] = Pharmacokinetic study in male CD-1 mice; format: in vivo, mouse
Procedure, shortened: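 Male CD-1 mice received test compound in 10% DMA, 5% Cremophor EL and 85% saline. It was given either as an intravenous 5 mg/kg bolus into the jugular vein or by oral gavage at 50 mg/kg. Retro-orbital blood was taken into sodium heparin, n=3 per time point. Plasma was spiked with methanol and lovastatin internal standard, vortexed, centrifuged and measured by LC/MS. Parameters are given as means.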

4T1 cells [6] = assay: Orthotopic 4T1 mammary fat pad model, treatment day 0 to 14; format: in vivo, mouse
4T1 cells [7] = assay: Orthotopic 4T1 model, adjuvant treatment day 15 to 35; format: in vivo, mouse; details: 25 or 50 mg/kg per os twice daily after tumor resection at day 14
Procedure, shortened: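 To count disseminated tumour cells, marrow was flushed from tibias and femurs and plated in complete medium with 6-thioguanine 10 μM, which only the naturally resistant 4T1 cells survive. After two weeks the clones were fixed, stained and counted, and reported as clones/mm2.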

T1 sequence (Q92633 whole entry): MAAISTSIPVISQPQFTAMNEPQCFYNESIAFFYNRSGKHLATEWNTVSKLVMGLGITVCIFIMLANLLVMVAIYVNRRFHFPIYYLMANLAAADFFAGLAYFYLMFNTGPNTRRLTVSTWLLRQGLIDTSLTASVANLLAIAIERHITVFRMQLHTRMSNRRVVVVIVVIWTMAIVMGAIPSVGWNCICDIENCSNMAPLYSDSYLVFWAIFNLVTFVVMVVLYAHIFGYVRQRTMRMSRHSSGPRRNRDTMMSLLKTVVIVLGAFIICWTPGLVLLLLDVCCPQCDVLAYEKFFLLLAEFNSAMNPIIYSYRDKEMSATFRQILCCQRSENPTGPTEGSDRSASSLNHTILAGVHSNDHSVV

SMILES: Cc1noc(-c2ccc(CSCCC(=O)O)cc2)c1NC(=O)OC(C)c1ccccc1Cl (centres unmarked) [Ki16425, reference compound]
- IC50 [1]: 0.13 µM
- agonist activity at the LPA1 receptor (calcium flux) [2]: no agonist activity
- IC50 (LPA3): 2.3 µM
- progression of bone metastases [3]: inhibits efficiently the progression of bone metastases

SMILES: Cc1noc(-c2ccc(CSCCC(=O)O)cc2)c1NC(=O)O[C@@H](C)c1ccccc1Cl [Debio 0719-425(S)]
- IC50 [1]: 2.8 µM
- agonist activity at the LPA1 receptor (calcium flux) [2]: no agonist activity

SMILES: Cc1noc(-c2ccc(CSCCC(=O)O)cc2)c1NC(=O)O[C@H](C)c1ccccc1Cl [Debio 0719]
- potency relative to Ki16425 at inhibiting LPA1-induced calcium flux ([1]; ratio of IC50 values): 2 fold
- IC50 [1]: 0.06 µM
- agonist activity at the LPA1 receptor (calcium flux) [2]: no agonist activity; also recorded: did not demonstrate any agonist effects
- IC50 (LPA3): 0.66 µM
- LPA-induced 4T1 cell invasion [4]: dose-dependently blocked
- tolerability after oral exposure [5]: well tolerated
- Plasma clearance ([5]; intravenous 5 mg/kg): 111 mL/min/kg
- Time to maximum concentration ([5]; intravenous 5 mg/kg): 0.08 h
- plasma concentration by 4 h ([5]; intravenous 5 mg/kg): ~ 1 nM
- Bioavailability ([5]; oral 50 mg/kg): 14.41 % EF
- Time to maximum concentration ([5]; oral 50 mg/kg): 0.25 h
- plasma concentration by 8 h ([5]; oral 50 mg/kg): ~ 10 nM
- time of peak plasma concentration ([5]; oral 50 mg/kg): 15 min
- oral bioavailability ([5]; oral 50 mg/kg, no unit in text): 14.41
- inhibition of number of lung metastasis foci (4T1 cells [6]; 50 mg/kg per os twice daily, day 0 to 14, sacrifice day 35, p=0.022): 62%
- inhibition of total area of lung metastases (4T1 cells [6]; 50 mg/kg per os twice daily, day 0 to 14, sacrifice day 35, p=0.029): 89%
- tolerability (mouse weight gain, deleterious effects) (4T1 cells [6]; 25 and 50 mg/kg per os twice daily, day 0 to 14, female BALB/c mice): well tolerated; also recorded: did not induce noticeable deleterious effects
- burden (weight) of resected primary tumors vs untreated (4T1 cells [6]; 25 and 50 mg/kg per os twice daily, day 0 to 14, tumors resected day 14): no difference
- rescue of 4T1-DTCs from bone marrow (4T1 cells [6]; either high or low dose, day 0 to 14, sacrifice day 35): not able to rescue any 4T1-DTCs
- reduction in the area of lung metastasis foci (4T1 cells [6]; lower dosing (25 mg/kg per os twice daily), day 0 to 14, p=0.053): did not reach statistical significance
- expression of mitotic marker Ki-67 in primary tumors vs untreated (4T1 cells [6]; per os twice daily, day 0 to 14, immunohistochemistry): similar
- number of 4T1-DTCs rescued from bone marrow vs vehicle (4T1 cells [7]): no statistically significant difference

SMILES: CCCCCCCC/C=C\CCCCCCCC(=O)OC[C@@H](O)COP(=O)(O)O [oleoyl LPA, Lysophosphatidic acid (LPA, Oleoyl C18:1), reference compound]
- EC50 ([2]; read-out: EC50, stimulation of calcium flux): 0.49 µM
